Experimental data published in ChEMBL document CHEMBL5385965, “Discovery of novel positive allosteric modulators targeting GluN1/2A NMDARs as anti-stroke therapeutic agents” (RSC Med Chem, 2024).
Active and inactive are the calls of the source. The rule behind the calls is not given here.

Key:
PC-12 [1] = test: Neuroprotective activity against glutamate-induced excitotoxicity in rat PC12 cells assessed as cell viability at 0.1 uM preincubated for 4 hrs followed by glutamate treatment for 24 hrs by CCK8 assay (reference value: 44.89 +/- 2.08 %); type: functional; settings: time 28 hrs, read-out: Activity
[2] = molecular target: T1, Glutamate NMDA receptor; GRIN1/GRIN2B (Homo sapiens) (UniProt Q05586+Q13224); test: Positive allosteric modulation of GluN1/N2B (unknown origin) transfected in HEK293 cells assessed as potentiation of Glu/Gly-induced calcium influx by Cal-520 AM dye based assay; type: cell-based
Method in brief: (§1)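 HEK293 cells were co-transfected 1:1 with GluN1 plus GluN2A or GluN2B at 90% confluence and seeded 40 000/well on poly-D-lysine plates overnight. Cells were loaded with Cal-520 AM for 1.5 h at 37 °C, and compounds were tested at 10 μM. Responses to Glu (2 mM)/Gly (100 μM) were recorded in HEPES-buffered Tyrode's (pH 7.2) at Ex 485/Em 515 nm every 1.6 s, expressed as area under the FMAX/F0 curve.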

HT-22 [3] = test: Neuroprotective activity against glutamate-induced excitotoxicity in mouse HT-22 cells assessed as cell viability at 0.1 uM preincubated for 4 hrs followed by glutamate treatment for 24 hrs by CCK8 assay (reference value: 30.31 +/- 2.02 %); type: functional; settings: time 28 hrs, read-out: Activity
PC-12 [4] = test: Neuroprotective activity against glutamate-induced excitotoxicity in rat PC12 cells assessed as cell viability at 1 uM preincubated for 4 hrs followed by glutamate treatment for 24 hrs by CCK8 assay (reference value: 43.19 +/- 2.98 %); type: functional; settings: time 28 hrs, read-out: Activity
HT-22 [5] = test: Neuroprotective activity against glutamate-induced excitotoxicity in mouse HT-22 cells assessed as cell viability at 1 uM preincubated for 4 hrs followed by glutamate treatment for 24 hrs by CCK8 assay (reference value: 35.56 +/- 2.12 %); type: functional; settings: time 28 hrs, read-out: Activity
HT-22 [6] = test: Neuroprotective activity against glutamate-induced excitotoxicity in mouse HT-22 cells assessed as cell viability at 10 uM preincubated for 4 hrs followed by glutamate treatment for 24 hrs by CCK8 assay (reference value: 34.80 +/- 4.02 %); type: functional; settings: time 28 hrs, read-out: Activity
[7] = Cytotoxicity against rat PC12 cells assessed as cell viability at 10 uM incubated for 4 hrs by CCK8 assay relative to control; type: toxicity, cell-based, PC-12; settings: read-out: Activity
PC-12 [8] = test: Neuroprotective activity against glutamate-induced excitotoxicity in rat PC12 cells assessed as cell viability at 10 uM preincubated for 4 hrs followed by glutamate treatment for 24 hrs by CCK8 assay (reference value: 43.75 +/- 2.04 %); type: functional; settings: time 28 hrs, read-out: Activity
Mus musculus [9] = test: Neuroprotective activity against tMCAO-reperfusion induced nerve injury in C57BL/6 mouse model assessed as reduction in volume of ischemia cerebral infarction at 5 mg/kg, ip measured after 22 hrs by TTC staining based analysis relative to control; type: functional; set-up: scale not given: the % may be the effect or the level left
[10] = molecular target: Glutamate NMDA receptor; GRIN1/GRIN2A (Homo sapiens) (UniProt Q05586+Q12879); test: Positive allosteric modulation of GluN1/N2A (unknown origin) transfected in HEK293 cells assessed as potentiation of Glu/Gly-induced calcium influx by Cal-520 AM dye based assay; type: cell-based; settings: filed as positive allosteric modulator; method in brief: as §1
Mus musculus [11] = test: Neuroprotective activity against tMCAO-reperfusion induced nerve injury in C57BL/6 mouse model assessed as recovery of neurological deficit score at 5 to 10 mg/kg, ip measured after 22 hrs; type: functional, organism-based; settings: dose 5-10 mg/kg
Method in brief: (§2)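 Male C57BL/6 mice (6–8 weeks, 18–22 g) were randomized and given 1, 5 or 10 mg/kg i.p. in 5% DMSO, 20% PEG300, 5% Tween-80 in saline. Under isoflurane, the left MCA was occluded with a nylon monofilament for 1.5 h, then reperfused, with body temperature held at 37 °C. Neurological scores were taken after tMCAO. n=6, mean ± SD, one-way ANOVA with Dunnett's test vs vehicle.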

[12] = molecular target: Glutamate NMDA receptor; GRIN1/GRIN2A/GRIN2B (Homo sapiens) (UniProt Q05586+Q12879+Q13224); test: Positive allosteric modulation of GluN1/N2A/N2B (unknown origin) transfected in HEK293 cells assessed as potentiation of Glu/Gly-induced calcium influx by Cal-520 AM dye based assay; type: cell-based
Mus musculus [13] = test: Neuroprotective activity against tMCAO-reperfusion induced nerve injury in C57BL/6 mouse model assessed as reduction in volume of ischemia cerebral infarction at 10 mg/kg, ip measured after 22 hrs by TTC staining based analysis (reference value: 130.60 +/- 9.93 mm3); type: functional
Mus musculus [14] = test: Neuroprotective activity against tMCAO-reperfusion induced nerve injury in C57BL/6 mouse model assessed as reduction in volume of ischemia cerebral infarction at 10 mg/kg, ip measured after 22 hrs by TTC staining based analysis relative to control; type: functional; set-up: scale not given: the % may be the effect or the level left
Mus musculus [15] = test: Neuroprotective activity against tMCAO-reperfusion induced nerve injury in C57BL/6 mouse model assessed as reduction in volume of ischemia cerebral infarction at 5 mg/kg, ip measured after 22 hrs by TTC staining based analysis (reference value: 130.60 +/- 9.93 mm3); type: functional
[16] = molecular target: T1, Glutamate NMDA receptor; GRIN1/GRIN2B (Homo sapiens); test: […] of GluN1/N2B (unknown origin) transfected in HEK293 cells assessed as potentiation of Glu/Gly-induced calcium influx by Cal-520 AM dye based assay; type: cell-based; method in brief: as §1
Mus musculus [17] = test: Neuroprotective activity against tMCAO-reperfusion induced nerve injury in C57BL/6 mouse model assessed as recovery of neurological deficit score at 10 mg/kg, ip measured after 22 hrs; type: functional, organism-based; method in brief: as §2

Row | SMILES | viability at 0.1 µM (PC-12 [1]) [%] | Activity [2] | viability at 0.1 µM (HT-22 [3]) [%] | viability at 1 µM (PC-12 [4]) [%] | viability at 1 µM (HT-22 [5]) [%] | viability at 10 µM (HT-22 [6]) [%] | viability at 4 h, 10 µM [7] [%] | viability at 10 µM (PC-12 [8]) [%] | further results
1 | COc1cc(/C=C/C(=O)NCC(O)c2ccc(O)cc2)ccc1O (configuration not stated) | 64.2 | inactive | 42.7 | 66.5 | 77.6 | 39.6 | 96.6 | 62.8 | 
2 | COc1cc(OC/C=C(\C)CCC=C(C)C)c2ccc(=O)oc2c1 | 67.4 | inactive | 34.9 | 69 | 69 | 41.4 | 74.7 | 70.1 | 
3 | COc1ccc(C(O)CNC(=O)/C=C/c2ccccc2)cc1 (configuration not stated) |  | inactive |  |  |  |  |  |  | Activity (Mus musculus [9]): 30.68%; Activity [10]: Dose-Dependent Effect; Activity (Mus musculus [11]): Active; Activity [12]: inactive; Activity (Mus musculus [13]): 74.83 mm3; Activity (Mus musculus [14]): 42.7%; Activity (Mus musculus [15]): 90.53 mm3
4 | C=CCc1ccc(O)c(-c2ccc(O)c(CC=C)c2)c1 |  | inactive |  |  |  |  |  |  | Activity [16]: Active
5 | CC(C)=CCC/C(C)=C/COc1c2ccoc2cc2oc(=O)ccc12 |  | inactive |  |  |  |  |  |  | 
6 | CC(C)=CCC/C(C)=C/COc1ccc2ccc(=O)oc2c1 |  | inactive |  |  |  |  |  |  | 
7 | CC(Cc1ccc(O)c(O)c1)C(C)Cc1ccc(O)c(O)c1 (configuration not stated) |  | inactive |  |  |  |  |  |  | 
8 | CCCCCCC/C=C/C(=O)CCc1ccc(O)c(OC)c1 |  | inactive |  |  |  |  |  |  | 
9 | CCN(CC)CCCC(C)Nc1ccnc2cc(Cl)ccc12 (configuration not stated) |  | inactive |  |  |  |  |  |  | 
10 | COc1cc(/C=C/C(=O)NCCc2ccc(O)cc2)cc(OC)c1O |  | inactive |  |  |  |  |  |  | 
11 | COc1cc(/C=C/C(=O)NCCc2ccc(O)cc2)ccc1O |  | inactive |  |  |  |  |  |  | 
12 | COc1cc(C(=O)OCCCCNC(=N)N)cc(OC)c1O |  | inactive |  |  |  |  |  |  | 
13 | C[C@H](CCc1ccc(O)cc1)NCCc1ccc(O)c(O)c1 |  | inactive |  |  |  |  |  |  | 
14 | O=C(/C=C/c1ccc(O)c(O)c1)OC(Cc1ccc(O)c(O)c1)C(=O)O (configuration not stated) |  | inactive |  |  |  |  |  |  | 
15 | O=C(CCCCc1ccc2c(c1)OCO2)N1CCCCC1 |  | inactive |  |  |  |  |  |  | 
16 | O=C(CCc1ccccc1)C[C@@H](O)/C=C/c1ccccc1 |  | inactive |  |  |  |  |  |  | 
17 | C=CCN1C[C@H](C(=O)N(CCCN(C)C)C(=O)NCC)C[C@@H]2c3cccc4[nH]cc(c34)C[C@H]21 [CABERGOLINE] | 63.9 | inactive | 37.7 | 68.2 | 73.8 | 37.4 | 94.8 | 87.5 | 
18 | COc1cc(CNC(=O)CCCCCCC(C)C)ccc1O [DIHYDROCAPSAICIN] | 66.1 | inactive | 32.6 | 76.1 | 95.4 | 43.3 | 104 | 102 | 
19 | CC1=NN(c2ccccc2)C(=O)C1 [EDARAVONE] |  |  |  |  |  |  |  |  | Activity (Mus musculus [17]): Active; Activity (Mus musculus [13]): 68.04 mm3
20 | COc1cc(CCC(=O)CC(O)CCc2ccc(O)c(OC)c2)ccc1O (configuration not stated) [HEXAHYDROCURCUMIN] | 66 | inactive | 41.4 | 52.4 | 103 | 42.9 | 73.3 | 66.5 | Activity [10]: Active
21 | COC(=O)[C@@H](Cc1ccc(O)c(O)c1)OC(=O)/C=C/c1ccc(O)c(O)c1 [METHYL ROSMARINATE] | 74.1 | inactive | 46.3 | 75.2 | 80.4 | 25.6 | 69.6 | 53.6 | 
22 | O=C(/C=C/C=C/c1ccc2c(c1)OCO2)N1CCCCC1 [PIPERINE] | 66.2 | inactive | 36.5 | 57.3 | 87.8 | 24.5 | 98.3 | 35.2 | 
23 | COCCCOc1ccnc(C[S+]([O-])c2nc3ccccc3[nH]2)c1C (configuration not stated) [RABEPRAZOLE] | 64.7 | inactive | 39.9 | 66.7 | 76.5 | 16 | 93.2 | 60.9 | 
24 | N[C@@H](CC(=O)N1CCn2c(nnc2C(F)(F)F)C1)Cc1cc(F)c(F)cc1F [SITAGLIPTIN] | 62.6 | inactive | 24.8 | 69.5 | 71 | 52.4 | 95.5 | 77.8 | 
